NPY2 pot ag: human NPY-Y2 potentiation or agonism, primary screen; P49146; cells expressing NPY-Y2, potentiator/agonist read-out; activation, % at 3.6 µM; 220,000 compounds, 0.45% hits; in the data active = activation above about 27%;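 also: cells stimulated with NPY near EC25 plus isoproterenol at EC100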
Target sequence (P49146 whole entry, looked up): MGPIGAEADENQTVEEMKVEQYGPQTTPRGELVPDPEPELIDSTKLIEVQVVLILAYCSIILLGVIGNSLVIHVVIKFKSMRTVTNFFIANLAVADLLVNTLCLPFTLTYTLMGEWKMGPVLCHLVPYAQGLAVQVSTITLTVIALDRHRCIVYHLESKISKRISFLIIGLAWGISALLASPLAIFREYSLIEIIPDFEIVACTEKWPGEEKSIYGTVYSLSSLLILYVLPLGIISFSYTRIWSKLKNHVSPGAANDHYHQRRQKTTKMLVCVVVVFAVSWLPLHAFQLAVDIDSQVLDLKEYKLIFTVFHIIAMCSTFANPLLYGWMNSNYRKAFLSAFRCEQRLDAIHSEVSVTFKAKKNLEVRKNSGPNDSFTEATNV
EP2 modulator: EP2 receptor (human) modulation; P43116; induction, % at 25 µM; EP2-expressing cells, cAMP HTRF FRET, PGE2 co-stimulation; 260,000 compounds, 0.83% hits;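 active = compounds whose cAMP rise, as percent of the full-agonist control response, exceeds 60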;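 also: rat C6 glioma line stably carrying human EP2 under a CMV promoter; the protocol text gives 20 µM as final concentration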
EP2 antag: blocks the human prostaglandin E2 receptor EP2; P43116; C6 glioma cells expressing human EP2, cAMP TR-FRET; cells stimulated with saturating PGE2; inhibition, % at 25 µM; 260,000 compounds, 0.52% hits; AID 1422;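 active = percent inhibition above 40 after rounding to a whole number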;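 also: rat C6 glioma host cells with rolipram phosphodiesterase inhibitor present; the protocol text gives 20 µM as final concentration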
NPY Y2 blocker: NPY-Y2 (human) receptor antagonism; 140,000 compounds, 0.99% hits; inhibition, % at 2.7 µM; NPY-Y2 expressing cells, antagonist mode; P49146; AID 793; in the data active = inhibition above about 17%
NPY-Y1 PAM-ag: potentiators or agonists of human neuropeptide Y receptor Y1; P25929; NPY-Y1 expressing cells, potentiator/agonist activation; activation, % at 3.6 µM; 220,000 compounds, 0.37% hits; in the data active = activation above about 33%, passing the limit was not always enough;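 also: cells stimulated with NPY at EC10 then isoproterenol at EC100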
NPY Y1 blocker: blocks the human neuropeptide Y Y1 receptor; P25929; 200,000 compounds, 1% hits; inhibition, % at 3.6 µM; HEK293-CNG Y1 cells, membrane potential fluorescence; NPY at EC95, then isoproterenol;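 active = inhibition above the campaign mean inhibition of all tested compounds plus 3 SD, cut at about 20% in these data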
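Assay system: HEK293 Y1/CNG channel cell line; Doses: single compound dose of 3.6 µM, 0.4% DMSO; Timing: dye 3 h, compound 60 min room temperature, stimulation 45 min; Technique: Membrane-potential fluorescent dye readout; Measure: % inhibition of NPY effect.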
Numbers stand for hits; - = inactive; . = no result shown; ! = a repeat was not active. Most compounds without a hit are left out; they make up all but 2.8% or so of the library.

SMILES | NPY2 pot ag | EP2 modulator | EP2 antag | NPY Y2 blocker | NPY-Y1 PAM-ag | NPY Y1 blocker
O=C(Nc1ccc(Cl)c(Cl)c1)c1ccc(Cl)c(Cl)c1 | - | - | - | . | - | .
O=C(CSc1nnc(-c2ccccc2)o1)N(C1CCCCC1)C1CCCCC1 | . | 76.3 | - | . | . | .
COC(=O)[C@@]1(Cc2ccc(F)cc2)[C@H]2c3cc(C(=O)N(C)C)n(C[C@H](O)CO)c3C[C@H]2CN1C(=O)c1ccccc1 | - | - | - | - | - | -
O=C(Nc1cc2c(cc1C(=O)c1ccccc1)OCCO2)c1cccs1 | . | - | - | . | . | .
Cc1ccccc1CSc1ncnc2ccccc12 | - | 62 | - | . | - | -
Cc1ccc2cc(CN(CC3CCCO3)C(=S)NCCc3ccccc3)c(=O)[nH]c2c1C (configuration not stated) | . | - | - | . | . | .
Cc1cccc(-n2c(O)c(C=Nc3ccc(S(=O)(=O)N4CCCCC4)cc3)c(=O)[nH]c2=O)c1 | . | - | - | . | . | .
N#CCOc1ccc2c(-c3ccccc3)cc(=O)oc2c1 | . | - | - | . | . | .
O=C(Nc1cccc(-c2nc3ccccc3o2)c1)c1cccnc1 | - | - | - | . | - | -
CCn1c(SCC(=O)N/N=C/c2c[nH]c3ccccc23)nnc1-c1ccc(C(C)(C)C)cc1 | 44 | - | - | - | 49 | -
Cc1ccc(N)cc1NC(=O)c1ccncc1 | . | - | - | . | . | .
COc1ccc2[nH]c(=O)c(CN(C(=S)NC(C)c3ccccc3)C3CCCC3)cc2c1 (configuration not stated) | . | - | 45 | . | . | .
O=C(CSc1nnnn1Cc1ccc2c(c1)OCO2)Nc1cccc(F)c1 | . | - | - | . | . | .
Cc1ccc(C2=C(Cl)C(=O)C(c3ccc(C)cc3)=C(Cl)C2=O)cc1 | . | - | 46 | . | . | .
Cc1ccc2cc(CN(CCCN3CCOCC3)Cc3nnnn3C3CCCC3)c(=O)[nH]c2c1C | . | - | - | . | . | .
Cc1ccc(C(C)C)c(OCC(O)CN2CCN(CCO)CC2)c1 (configuration not stated) | 80.5 | - | - | - | 101.5 | -
CCOc1ccccc1NC(=O)c1sc(NC(=O)c2ccccc2C)c(C(=O)OC)c1C | . | - | - | . | . | .
CC[n+]1c(/C=C2\Sc3cc(C)ccc3N2C)ccc2ccccc21 | . | - | 45 | . | . | .
CCCn1c(SCC(=O)Nc2ccc3c(c2)OCCO3)nnc1-c1ccoc1C | . | - | - | . | . | .
COc1ccc2nc(SCC(=O)Nc3nc4cc(C)ccc4s3)c(C#N)cc2c1 | . | - | - | . | . | .
CCS(=O)(=O)c1cc([N+](=O)[O-])c(Br)s1 | . | - | 74 | . | . | .
CCCC(c1nnnn1C1CCCCC1)N(Cc1ccco1)Cc1cc2cc(CC)ccc2[nH]c1=O (configuration not stated) | . | 82.3 | - | . | . | .
Cc1ccsc1CN(CCCO)Cc1cc(F)ccc1F | . | - | - | . | . | .
CC(C)(C)CC(=O)NCCCN1CCOCC1 | - | - | - | . | - | -
COc1ccc(S(=O)(=O)N(Cc2cccs2)Cc2cc3cc4c(cc3[nH]c2=O)OCCO4)cc1 | . | - | - | . | . | .
SMILES | NPY2 pot ag | EP2 modulator | EP2 antag | NPY Y2 blocker | NPY-Y1 PAM-ag | NPY Y1 blocker
COC(=O)COc1ccc(NS(=O)(=O)c2cccc([N+](=O)[O-])c2)cc1 | 48.2 | - | - | . | 35.4 | -
COc1ccc(-c2c(C)nn3c(NCCCN(C)C)c(C)c(C)nc23)cc1 | . | - | . | . | . | .
Cc1cccc(C)c1NC(=O)c1c(-c2ccccc2)noc1C | - | - | - | - | - | -
O=c1cc(N2CCCCC2)c(-c2ccccc2)nn1Cc1ccc(Cl)cc1 | - | - | - | - | - | -
Cc1nc(SCc2c(F)cccc2Cl)c2c(=O)n(C)c(=O)n(C)c2n1 | - | 62.2 | - | - | - | -
O=C(CN1C2=NCCN2c2ccccc21)C12CC3CC(CC(C3)C1)C2 | - | - | - | 49 | - | 67
Cc1sc(NC(=O)c2ccccc2Cl)c(C#N)c1C | . | - | - | . | . | .
CCNC(=S)NN=C1c2ccccc2-c2ccccc21 | - | - | - | . | - | -
COc1ccc(OC)c(C(c2nnnn2C2CCCC2)N2CCc3ccccc3C2)c1 (configuration not stated) | - | - | - | 18.4 | - | 20.5
CCOc1ccc(NC(=O)CSc2nc(-c3ccco3)cc(C(F)(F)F)n2)cc1 | . | - | - | . | . | .
O=c1c2ccccc2sn1-c1ccc(S(=O)(=O)N2CCCC2)cc1 | - | - | - | - | - | -
Cc1cc(Cl)n2c(nc3cc(F)c(F)cc32)c1C#N | - | - | - | . | - | 22
c1cncc(CSc2nnc3c4c5c(sc4nc(C4CC4)n23)CCCC5)c1 | . | - | - | . | . | .
O=C(Nc1ccc(-c2nc3ccccc3o2)cc1)c1cccnc1 | - | - | 57.7! | - | - | -
COc1ccccc1NC(=O)COc1ccc(Br)cc1CNC1CCCC1 | - | - | - | . | - | 21
O=C(c1ccccc1F)N(NC(=O)C(O)(c1ccccc1)c1ccccc1)c1ccccc1 | - | - | - | 30.5 | - | 39.0
CC1CCN(c2nnc(N3CCC(C)CC3)c3ccccc23)CC1 | - | - | - | . | - | -
COc1ccc(OCCCNCCc2ccccc2)cc1 | - | - | - | . | - | 21.3
COc1ccc(CCNC(=O)c2ccc3ccccc3n2)cc1OC | - | - | - | . | - | 20.1
COC(=O)C(Cc1ccc(O)cc1)NC(=O)C12CC3CC(CC(C3)C1)C2 (configuration not stated) | 63 | - | - | . | 51 | -
CCOC(=O)c1c(C)[nH]sc1=S | - | 64 | . | - | - | -

High-throughput results as filed in PubChem BioAssay.
